Measurements: PubChem BioAssay AID623912 (Johns Hopkins Ion Channel Center, 2012)
Active and inactive are the calls of the source.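 How the source made its calls: active means peak KCNK3 inhibition above a set limit at some dose, plus a fitted dose-response curve; inactive means no KCNK3 inhibition, or no dose-response curve.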

Target: Potassium channel subfamily K member 3 (Rattus norvegicus) (UniProt O54912)
Assay: inhibition of rat KCNK3 channel, SAR follow-up, selectivity assay for KCNK9 inhibitor project, cell-based, FluxOR thallium flux, CRC set 2 (AID 623912)
Conditions: KCNK3-expressing cells, FluxOR thallium flux fluorescence; for flux ratio, lower = inhibition: at 3 µM (top of the series)
Method in brief: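 Material: tetracycline-induced CHO cells expressing rat KCNK3 potassium channel / Probe or stimulus: Tl+/K+ sulfate stimulus buffer (5x stock) / Dosing: compound concentration-response series / Schedule: 90 min FluxOR loading, 20 min compound, 10+110 s recording / Technique: FluxOR Tl+ flux fluorescence / Read-out: IC50 from normalized flux signal / Replicates: at least duplicate concentration-response curves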

Chain of Potassium channel subfamily K member 3 (Rattus norvegicus) (O54912 whole entry, looked up): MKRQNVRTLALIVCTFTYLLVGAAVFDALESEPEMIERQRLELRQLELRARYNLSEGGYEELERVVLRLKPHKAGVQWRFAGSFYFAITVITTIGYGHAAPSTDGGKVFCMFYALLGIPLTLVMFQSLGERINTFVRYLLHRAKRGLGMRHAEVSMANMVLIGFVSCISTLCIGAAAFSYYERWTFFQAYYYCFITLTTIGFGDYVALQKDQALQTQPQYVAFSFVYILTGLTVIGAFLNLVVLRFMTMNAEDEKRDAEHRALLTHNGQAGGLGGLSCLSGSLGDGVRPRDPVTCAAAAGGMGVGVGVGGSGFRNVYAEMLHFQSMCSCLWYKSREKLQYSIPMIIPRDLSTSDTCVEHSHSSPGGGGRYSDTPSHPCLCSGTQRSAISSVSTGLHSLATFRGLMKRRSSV

| SMILES | IC50 | flux ratio, lower = inhibition |
| --- | --- | --- |
| CSc1nnc(-c2ccco2)n1C(C)C1CC2CCC1C2 (configuration not stated) | 873 nM | – |
| COc1cccc(C(=O)Nc2cccc(NC(=O)c3cccc(C)c3)c2)c1 | 31 nM | – |
| O=C(Nc1cccc(NC(=O)c2cccnc2)c1)c1ccccc1 | 1290 nM | – |
| CC(c1cccc2ccccc12)n1c(-c2ccco2)n[nH]c1=S (configuration not stated) | 561 nM | – |
| CC(C1CC2CCC1C2)N(C)C(=O)c1ccco1 (configuration not stated) | 6 nM | – |
| COc1cc(OC)cc(-c2n[nH]c(=S)n2C(C)C2CC3CCC2C3)c1 (configuration not stated) | 110 nM | – |
| CC(C1CC2CCC1C2)n1c(SC(F)F)nnc1-c1ccco1 (configuration not stated) | – | inactive |
| O=C(Nc1cccc(NC(=O)c2cccc(F)c2)c1)c1ccccc1 | 44.2 nM | – |
| COc1ccccc1NC(=O)c1cccc(NC(=O)c2ccccc2C(F)(F)F)c1 | 42 nM | – |
| O=C(Nc1cccc(NC(=O)c2ccsc2)c1)c1ccccc1 | 162 nM | – |
| CCOc1ccccc1NC(=O)c1cccc(NC(=O)c2cccc(Cl)c2)c1 | 39 nM | – |
| COc1ccccc1C(=O)Nc1cccc(NC(=O)c2ccccc2OC)c1 | 9.67 nM | – |
| COc1ccccc1-c1n[nH]c(=S)n1C(C)C1CC2CCC1C2 (configuration not stated) | 102 nM | – |
| CCOc1ccccc1NC(=O)c1cccc(NC(=O)C2CC2)c1 | 1070 nM | – |
| O=C(Nc1cccc(NC(=O)c2ccco2)c1)c1ccccc1 | 36.5 nM | – |
| O=C(Nc1cccc(NC(=O)c2ccc(F)cc2)c1)c1ccccc1 | 306 nM | – |
| CCOc1ccccc1NC(=O)c1cccc(NC(=O)C2CCCO2)c1 (configuration not stated) | 129 nM | – |
| Cc1cccc(C(=O)Nc2cccc(NC(=O)c3cccs3)c2)c1 | 3 nM | – |
| CCOc1ccccc1NC(=O)c1cccc(NC(=O)C2CCOC2)c1 (configuration not stated) | 1330 nM | – |
| CCOc1ccccc1NC(=O)c1cccc(NC(=O)c2ccccc2OC(F)(F)F)c1 | 114 nM | – |
| CCOc1cccc(NC(=O)c2cccc(NC(=O)C3CCCC3)c2)c1 | 491 nM | – |
| O=C(Nc1cccc(NC(=O)c2ccncc2)c1)c1ccccc1 | 249 nM | – |
| CCOc1ccc(NC(=O)c2cccc(NC(=O)C3CCCC3)c2)cc1 | 70.2 nM | – |
| COc1ccccc1NC(=O)c1cccc(NC(=O)c2ccccc2)c1 | 64 nM | – |

| SMILES | IC50 | flux ratio, lower = inhibition |
| --- | --- | --- |
| CCOc1ccccc1NC(=O)c1cccc(NC(=O)CC2CCCC2)c1 | 161 nM | – |
| CCOc1ccccc1C(=O)Nc1cccc(NC(=O)c2ccccc2OC)c1 | 2 nM | – |
| CCOc1ccccc1C(=O)Nc1cccc(NC(=O)C2CCCC2)c1 | 108 nM | – |
| Cc1cccc(C(=O)Nc2cccc(NC(=O)c3ccccc3)c2)c1 | 96.3 nM | – |
| CN(C)c1ccc(C(=O)Nc2cccc(NC(=O)c3ccccc3)c2)cc1 | 259 nM | – |
| CCOc1ccccc1NC(=O)c1cccc(NC(=O)c2ccccc2)c1 | 121 nM | – |
| CC(C1CC2CCC1C2)n1c(-c2ccco2)n[nH]c1=S (configuration not stated) | 341 nM | – |
| CC(C)n1c(-c2ccco2)n[nH]c1=S | 92.2 nM | – |
| CCOc1ccccc1C(=O)Nc1cccc(NC(=O)c2ccccc2C(F)(F)F)c1 | 2 nM | – |
| COc1ccccc1NC(=O)c1cccc(NC(=O)C2CCCC2)c1 | 238 nM | – |
| Cc1cccc(C(=O)Nc2cccc(NC(=O)C3CCCCC3)c2)c1 | 17 nM | – |
| CC(C1CC2CCC1C2)n1c(-c2ccsc2)n[nH]c1=S (configuration not stated) | – | inactive |
| S=c1[nH]nc(-c2ccco2)n1C1CC2CCC1C2 (configuration not stated) | 37 nM | – |
| CC(C1CCCCC1)n1c(-c2ccco2)n[nH]c1=S (configuration not stated) | 44 nM | – |
| CCOc1ccccc1NC(=O)c1cccc(NC(=O)C(C)(C)C)c1 | 1320 nM | – |
| COc1ccc(-c2n[nH]c(=S)n2C(C)C2CC3CCC2C3)cc1 (configuration not stated) | – | inactive |
| O=C(Nc1ccccc1Cl)c1cccc(NC(=O)C2CCCC2)c1 | 202 nM | – |
| COc1ccccc1C(=O)Nc1cccc(NC(=O)c2cccc3ccccc23)c1 | 3 nM | – |
| O=C(Nc1cccc(NC(=O)c2cccs2)c1)c1ccccc1 | 29.4 nM | – |
| Cc1cccc(C(=O)Nc2ccc(C(=O)Nc3ccccc3)cc2)c1 | 183 nM | – |
| CC(C1CC2CCC1C2)n1c(SCc2ccccc2)nnc1-c1ccco1 (configuration not stated) | 1660 nM | – |
| COc1ccccc1NC(=O)c1cccc(NC(=O)C2CCCCC2)c1 | 86 nM | – |
| CC(C)(C)c1ccc(C(=O)Nc2cccc(NC(=O)c3ccccc3)c2)cc1 | – | inactive |
| CC(C1CC2CCC1C2)n1c(-c2cccs2)n[nH]c1=S (configuration not stated) | 18 nM | – |

| SMILES | IC50 | flux ratio, lower = inhibition |
| --- | --- | --- |
| CCOc1ccccc1NC(=O)c1cccc(NC(=O)c2ccccc2OC)c1 | 6.53 nM | – |
| COc1cccc(-c2nnc(S(C)(=O)=O)n2C(C)C2CC3CCC2C3)c1 (configuration not stated) | 106 nM | – |
| CCOc1ccccc1NC(=O)c1cccc(NC(=O)c2ccccc2Cl)c1 | 83.9 nM | – |
| S=c1[nH]nc(-c2ccco2)n1CC1CC2CCC1C2 (configuration not stated) | 915 nM | – |
| Cc1cccc(C(=O)Nc2cccc(NC(=O)c3ccccc3OCC(C)C)c2)c1 | 206 nM | – |
| O=C(Nc1cccc(NC(=O)c2cccc(C(F)(F)F)c2)c1)c1ccccc1 | 147 nM | – |
| Cc1cccc(NC(=O)c2ccccc2NC(=O)c2ccccc2)c1 | 1380 nM | – |
| CC(C1CC2CCC1C2)n1c(-c2ccccc2)n[nH]c1=S (configuration not stated) | 403 nM | – |
| CCOc1ccccc1NC(=O)c1cccc(NC(=O)c2cccc(C(F)(F)F)c2)c1 | 232 nM | – |
| CC(C)Oc1ccccc1C(=O)Nc1cccc(NC(=O)c2ccccc2OC(F)(F)F)c1 | 1 nM | – |
| CCOc1ccccc1NC(=O)c1cccc(C(=O)NC2CCCC2)c1 | 342 nM | – |
| O=C(Nc1cccc(NC(=O)c2ccccc2)c1)c1ccccc1 | 18 nM | – |
| CC(C1CC2CCC1C2)n1c(-c2cccnc2)n[nH]c1=S (configuration not stated) | 1020 nM | – |
| CCOc1ccccc1NC(=O)c1cccc(NC(=O)c2cccc(C)c2)c1 | 17 nM | – |
| CCOc1ccccc1NC(=O)c1cccc(NC(=O)c2ccc(C(F)(F)F)cc2)c1 | 220 nM | – |
| Cc1cccc(C(=O)Nc2cccc(NC(=O)c3ccco3)c2)c1 | 143 nM | – |
| Cc1cccc(C(=O)Nc2cccc(NC(=O)c3cccc(Cl)c3)c2)c1 | 3 nM | – |
| CCOc1ccccc1NC(=O)c1cccc(NC(=O)c2ccc(Cl)cc2)c1 | 139 nM | – |
| CC(C1CC2CCC1C2)n1c(-c2ccco2)nnc1C(F)(F)F (configuration not stated) | 1180 nM | – |
| CC(C1CC2CCC1C2)n1c(-c2cccn2C)n[nH]c1=S (configuration not stated) | 1080 nM | – |
| O=C(Nc1cccc(NC(=O)c2cccc(Cl)c2)c1)c1ccccc1 | 120 nM | – |
| O=C(Nc1cccc(NC(=O)C2CCCCC2)c1)c1ccccc1 | 79.2 nM | – |
| COc1ccccc1C(=O)Nc1cccc(NC(=O)c2cccc(C)c2)c1 | 11 nM | – |

Further lines, results first:

| IC50 | flux ratio, lower = inhibition | SMILES |
| --- | --- | --- |
| 27 nM | – | Cc1cccc(C(=O)Nc2cccc(NC(=O)c3ccncc3)c2)c1 |
| 7 nM | – | COc1ccccc1C(=O)Nc1cccc(NC(=O)c2ccccc2C(C)C)c1 |
| 10 nM | – | COc1ccccc1C(=O)Nc1cc(NC(=O)c2ccccc2C(C)C)ccc1F |
| – | inactive | O=C(Nc1cccc(NC(=O)c2ccc(Cl)cc2)c1)c1ccccc1 |
| – | inactive | Cc1cccc(C(=O)Nc2cccc(NC(=O)c3ccc(C(F)(F)F)cc3)c2)c1 |
| 181 nM | – | CC(C1CC2CCC1C2)n1c(-c2ccco2)n[nH]c1=O (configuration not stated) |
| 130 nM | – | O=C(Nc1cccc(NC(=O)c2ccccc2C(F)(F)F)c1)c1ccccc1 |
| 134 nM | – | CCOc1ccccc1NC(=O)c1cccc(NC(=O)c2ccc(C)cc2)c1 |
| 2080 nM | – | COc1ccc(C(=O)CSc2nnc(-c3ccco3)n2C(C)C2CC3CCC2C3)cc1OC (configuration not stated) |
| – | inactive | CC(C1CC2CCC1C2)n1c(C2CCOC2)n[nH]c1=S (configuration not stated) |
| 66.9 nM | – | CCOc1ccccc1NC(=O)c1cccc(NC(=O)C2CCCCC2)c1 |
| – | inactive | CC(c1ccco1)n1c(-c2ccoc2)n[nH]c1=S (configuration not stated) |
| 222 nM | – | COc1ccccc1C(=O)Nc1cccc(NC(=O)c2ccccc2)c1 |
| 2270 nM | – | COc1ccc(C(=O)Nc2cccc(NC(=O)c3ccccc3)c2)cc1 |
| – | inactive | Cc1cccc(C(=O)Nc2cccc(NC(=O)c3ccccc3C(F)(F)F)c2)c1 |
| 217 nM | – | CCOc1ccccc1NC(=O)c1cccc(NC(=O)CC2CCCCC2)c1 |
| 240 nM | – | CC(C1CC2CCC1C2)n1c(-c2ccc(Cl)cc2)n[nH]c1=S (configuration not stated) |
| 148 nM | – | COc1cccc(OC)c1C(=O)Nc1cccc(NC(=O)c2cccc(C)c2)c1 |
| 8 nM | – | COc1ccccc1NC(=O)c1cccc(NC(=O)c2ccccc2OC)c1 |
| 15 nM | – | COc1cccc(-c2n[nH]c(=S)n2C(C)C2CC3CCC2C3)c1OC (configuration not stated) |
| – | inactive | Cc1cccc(-c2n[nH]c(=S)n2C(C)C2CC3CCC2C3)c1 (configuration not stated) |

| IC50 | flux ratio, lower = inhibition | SMILES |
| --- | --- | --- |
| 82 nM | – | CC(C1CC2CCC1C2)n1c(-c2cccc(F)c2)n[nH]c1=S (configuration not stated) |
| 1450 nM | – | Cc1cccc(S(=O)(=O)Nc2cccc(NC(=O)c3ccccc3)c2)c1 |
| 104 nM | – | Cc1ccccc1C(=O)Nc1cccc(NC(=O)c2ccccc2)c1 |
| 567 nM | – | CC(c1ccccc1)n1c(-c2ccco2)n[nH]c1=S (configuration not stated) |
| 770 nM | – | Cc1ccc(-c2n[nH]c(=S)n2C(C)C2CC3CCC2C3)cc1 (configuration not stated) |
| 68.3 nM | – | CCOc1ccccc1NC(=O)c1cccc(NC(=O)C2CCCC2)c1 |
| 86 nM | – | COc1ccccc1NC(=O)c1cccc(NC(=O)CC2CCCC2)c1 |
| 7.46 nM | – | CCOc1ccccc1C(=O)Nc1cccc(NC(=O)c2cccc(C)c2)c1 |
| 140 nM | – | CCOc1ccccc1NC(=O)c1cccc(NC(=O)c2ccccc2C)c1 |
| 23 nM | – | Cc1cccc(C(=O)Nc2cccc(NC(=O)c3ccccc3Cl)c2)c1 |
| 799 nM | – | O=C(Nc1cccc(NC(=O)c2ccoc2)c1)c1ccccc1 |
| 11 nM | – | Cc1cccc(C(=O)Nc2cccc(NC(=O)c3cccc(C(F)(F)F)c3)c2)c1 |
| 300 nM | – | CCOc1ccccc1NC(=O)c1cccc(NC(=O)c2ccc(OC)cc2)c1 |
| 1300 nM | – | CC(C1CC2CCC1C2)n1c(-c2ccccn2)n[nH]c1=S (configuration not stated) |
| – | inactive | Cc1cccc(NC(=O)c2cccc(NC(=O)c3ccccc3)c2)c1 |
| 311 nM | – | O=C(Nc1cccc(NC(=O)c2ccccc2Cl)c1)c1ccccc1 |
| 212 nM | – | COc1cccc(C(=O)Nc2cccc(NC(=O)c3ccccc3)c2)c1 |
| 145 nM | – | Cc1cccc(C(=O)Nc2cccc(NC(=O)c3ccc(N(C)C)cc3)c2)c1 |
| 4 nM | – | COc1ccccc1C(=O)Nc1cccc(NC(=O)c2ccccc2OC(F)(F)F)c1 |
| 73 nM | – | COc1ccccc1C(=O)Nc1cccc(NC(=O)c2ccccc2C)c1 |
